From PubChem
In the library only some 1.8% were active in any assay of this set; here they are far more common.
NPY Y1 blocker: NPY-Y1 receptor antagonists, primary screen, cell-based; inhibition, % at 3.6 µM; hit rate 1% among 200,000; AID 1040, 2008; HEK293-CNG Y1 cells, membrane potential fluorescence; NPY at EC95, then isoproterenol;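 active means inhibition above the campaign mean inhibition of all tested compounds plus 3 SD, cut at about 20% in these data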;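 further: 0% = DMSO wells given NPY plus isoproterenol and 100% = isoproterenol alone without NPY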
Target sequence (P25929 whole entry, looked up): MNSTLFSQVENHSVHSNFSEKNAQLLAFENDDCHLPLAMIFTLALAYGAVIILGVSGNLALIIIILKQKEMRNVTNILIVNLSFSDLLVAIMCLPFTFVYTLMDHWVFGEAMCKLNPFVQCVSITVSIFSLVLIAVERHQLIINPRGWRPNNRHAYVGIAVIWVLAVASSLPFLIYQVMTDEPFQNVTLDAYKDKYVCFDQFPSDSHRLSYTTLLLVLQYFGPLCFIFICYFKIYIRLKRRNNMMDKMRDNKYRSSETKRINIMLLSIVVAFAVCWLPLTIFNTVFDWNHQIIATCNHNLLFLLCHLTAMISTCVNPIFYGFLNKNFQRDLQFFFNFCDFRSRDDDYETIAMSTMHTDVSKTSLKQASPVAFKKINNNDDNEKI
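Material: Y1- and CNG-channel-expressing HEK293 cells / Probe or stimulus: NPY 25 nM then isoproterenol 1 µM plus Ro 20-1724 25 µM / Doses: 3.6 µM single dose, DMSO 0.4% / Schedule: compound incubation 1 h at room temperature, readout 45 min post-stimulation / Signal: membrane potential fluorescence / Benchmarks: isoproterenol-only wells as full block versus NPY-plus-isoproterenol wells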
NPY-Y1 PAM-ag: NPY-Y1 receptor potentiators or agonists, primary screen, cell-based; Neuropeptide Y receptor type 1 (Homo sapiens), P25929; NPY-Y1 expressing cells, potentiator/agonist activation; activation, % at 3.6 µM; hit rate 0.37% among 220,000; in the data active means activation above about 33%, passing the limit was not always enough;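 further: cells stimulated with NPY at EC10 then isoproterenol at EC100; 0% = low agonist plus stimulus and 100% = saturating agonist plus stimulus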
NPY-Y2 antag: NPY-Y2 receptor antagonists, primary screen, cell-based | AID 793, 2007 | hit rate 0.99% among 140,000 | Neuropeptide Y receptor type 2 (Homo sapiens), P49146 | inhibition, % at 2.7 µM | NPY-Y2 expressing cells, antagonist mode; in the data active means inhibition above about 17%;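 further: 0% = vehicle with agonist challenge and 100% = reference antagonist with challenge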
NPY2 pot ag: NPY-Y2 potentiators or agonists, primary screen, cell-based | Neuropeptide Y receptor type 2 (Homo sapiens), P49146 | cells expressing NPY-Y2, potentiator/agonist read-out | activation, % at 3.6 µM | hit rate 0.45% among 220,000 | AID 1359, 2008; in the data active means activation above about 27%;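 further: cells stimulated with NPY near EC25 plus isoproterenol at EC100; 0% = vehicle plus submaximal agonist and 100% = vehicle plus saturating agonist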
NPY1 antag ctr: NPY-Y1 receptor antagonists, selectivity check, counter-screen for NPY-Y2 antagonist project, cell-based. cell-based NPY-Y1 antagonism counterscreen. inhibition, % at 3.6 µM. hit rate 19% among 710. AID 1256, 2008. shares compounds with NPY-Y2 antag; in the data active means inhibition above about 20%;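 further: cells challenged with NPY then isoproterenol with cAMP sensed through a CNG channel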
NPY2 antag conf: NPY-Y2 receptor antagonists, retest of hits, confirmation, HEK293-CNG cells, membrane potential fluorescence, triplicate | shares compounds with NPY-Y2 antag | HEK293 NPY-Y2 CNG channel | inhibition, % at 2.8 µM | hit rate 32% among 710;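 active means mean inhibition of triplicate wells above the hit cutoff set in the primary screen, cut at about 17% in these data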;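 further: 0% = DMSO with NPY challenge and 100% = BIIE0246 high control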
An asterisk follows results filed as active; . = no result given.

SMILES	NPY Y1 blocker	NPY-Y1 PAM-ag	NPY-Y2 antag	NPY2 pot ag	NPY1 antag ctr	NPY2 antag conf
O=S(=O)(Nc1cccc2c1ccc1cccn12)c1cccs1	2	6	1	-4	.	.
COc1ccc(CN2CCNC(=O)C2CC(=O)N2CCCO2)c(OC)c1 (centres undefined)	-1	3	.	7	.	.
O=C(CN1CCCCC1)Nc1ccccc1-c1ccccc1	7	-8	6	-4	.	.
O=C(Nc1ccc(S(=O)(=O)NC2CCCC2)cc1)c1cnccn1	2	-4	23*	-10	1	9
CCN(CC)C(=O)C(=O)N/N=C/c1ccc(F)cc1	1	6	.	6	.	.
CCOC(=O)c1nnn(-c2nonc2N)c1COc1cc(C)c(Cl)c(C)c1	22*	-35	17	-19	.	.
N#CC(C#N)=C1C=CC=CN1/C(=C\c1ccco1)C(=O)c1ccc(-c2ccccc2)cc1	2	-48	7	-11	.	.
Cc1c(NC(=O)c2ccc(COc3ccc4ccccc4c3)o2)c(=O)n(-c2ccccc2)n1C	8	-11	18*	-4	15	9
COc1ccc(NC(=O)Cn2c(NCC(C)O)nc3ccccc32)cc1Cl (centres undefined)	4	-7	.	14	.	.
CC(C)Nc1nc(Cl)nc(N(C#N)CN2C(=O)c3ccccc3S2(=O)=O)n1	.	9	.	-6	.	.
Cc1ccc(-c2nn3c(C)nnc3s2)cc1NC(=O)c1ccc(-c2ccc(Cl)cc2Cl)o1	4	-14	19*	-10	22*	24*
CCC(c1nnnn1C1CCCCC1)N1CCN(C2CCCC2)CC1 (centres undefined)	9	-22	27*	2	11	12
COc1ccc(CNCCC(c2ccccc2)c2ccc3c(c2)OCO3)cc1 (centres undefined)	34*	6	17*	-3	.	.
O=C(c1cc2c(s1)-c1ccccc1OC2)N1CCN(c2ccccc2)CC1	11	-26	11	-16	.	.
O=C(c1c[nH]c2ccc(F)cc2c1=O)N1CCCCCC1	2	-7	-1	5	.	.
CCOc1ccc(-n2c(SCc3nc(-c4cccs4)no3)nnc2-c2ccncc2)cc1	18	-52	18*	-2	17	14
COC(=O)c1ccc(COC(=O)c2ccc(N(C)C)cc2)cc1	8	-46	20*	-5	4	10
COc1cccc(-c2cc(C(=O)Nc3ccc([N+](=O)[O-])cn3)c3ccccc3n2)c1	3	-25	26*	-5	37*	52*
CC(=O)[C@@]1(O)C(C)CC2C3C=C(C)C4=Cc5c(cnn5-c5ccccc5)C[C@]4(C)C3C(O)C[C@@]21C (some centres undefined)	.	9	.	20	.	.
Cn1nc(C(F)(F)F)cc1-c1ccc(S(N)(=O)=O)s1	.	0	.	-15	.	.
N#CC(C#N)=C1C=CC=CN1/C(=C\c1ccco1)C(=O)c1ccc(Cl)cc1	-1	-1	18*	-8	15	83*
CCc1nc2ccccc2c(C(=O)OCc2nnc(-c3ccccc3)o2)c1C	13	-57	18*	-20	26*	25*
COc1cc(/C=C2\SC(=Nc3c(C)n(C)n(-c4ccccc4)c3=O)NC2=O)ccc1O	20*	-28	31*	-6	48*	74*
N#Cc1c(-c2ccc(Cl)cc2)ccnc1N1CCOCC1	2	9	.	-6	.	.
O=C(Nc1ccc2c(c1)OCO2)c1nn(-c2ccccc2)c(=O)c2ccccc12	-2	-35	17*	-19	11	9
SMILES	NPY Y1 blocker	NPY-Y1 PAM-ag	NPY-Y2 antag	NPY2 pot ag	NPY1 antag ctr	NPY2 antag conf
CCCn1c(=O)c2ccccc2n2c(SCCOc3ccc(C)cc3)nnc12	8	-20	20*	-13	15	11
O=C(c1ccccc1)c1coc2ccc(O)c(CN3CCOCC3)c12	2	-30	6	-10	.	.
CC(Sc1ccccc1)C(=O)NN=C1CCCCCCC1 (centres undefined)	3	-5	.	-16	.	.
N#C/C(=C\c1ccncc1)c1nc2ccccc2o1	.	8	.	-31	.	.
Cc1ccc(NC(=O)c2c(C(F)(F)F)nn(C)c2SCc2ccc(Cl)cc2)cc1C	18	-17	17*	-14	13	10
O=C(O)c1ccccc1C(=O)Nc1ccccc1	-1	10	2	13	.	.
Cc1ccccc1N1CCN(CCCN2C(=O)CC(=C(c3ccccc3)c3ccccc3)C2=O)CC1	-19	105*	4	99*	.	.
Cc1ccc(C(=O)CSc2nnc(COc3cc(C)cc(C)c3)o2)cc1	7	-5	21*	1	13	20*
CC(C)(C)N(NC(=O)Nc1ccc(F)cc1)C(=O)c1ccccc1	2	-12	3	14	.	.
COc1ccc(-n2c(COc3cccc4ccccc34)nnc2SCC#N)cc1	16	-17	18*	-3	6	6
N#Cc1c(-c2ccccc2)[nH]c(=O)[nH]c1=O	-1	2	.	-1	.	.
Cc1cc(CNC(=O)c2ccc3c(c2)OCO3)c2ccccc2n1	5	11	.	-5	.	.
CCOc1ccc2[nH]c(=O)c(C(c3nnnn3Cc3ccco3)N3CCCC(C)C3)cc2c1 (centres undefined)	12	-15	18*	8	5	4
COc1cccc(C2C(C(N)=O)=C(C)Nc3nc(-c4ccccc4Cl)nn32)c1 (centres undefined)	-3	6	20*	11	-2	1
Cc1ccc([N+](=O)[O-])c(OCCN2CCCCCC2)c1	7	-3	3	10	.	.
CCCN(CCC)C1=CC(=[N+]2CCCC2)CC(C)(C)C1	34*	-21	24*	16	.	.
O=C(NCCC1=CCCCC1)C(c1ccccc1)c1ccccc1	28*	-8	12	5	.	.
CCC(C)(C)n1nnnc1C(c1ccc(C)cc1)N(Cc1ccco1)Cc1cccs1 (centres undefined)	18	-22	22*	1	10	10
Cc1ccc(C(C(=O)NC2CCCC2)N(Cc2cccnc2)C(=O)c2snc(C(N)=O)c2N)o1 (centres undefined)	0	4	4	-3	.	.
COC(=O)c1ccc(OC)c(CSc2nnc(COc3ccc(Cl)cc3)o2)c1	9	-31	27*	-4	25*	19*
O=C(Cc1ccc(Br)cc1)OCC(=O)N1CCc2ccccc2C1	8	-16	18*	-11	7	8
